Fh CTSL1 inh – Fasciola hepatica cathepsin L1 inhibitors, primary screen, counter-screen for PFM18AAP inhibitor project, biochemical, QFRET, fluorogenic peptide substrate. inhibition, % at 5.96 µM. recombinant F. hepatica cathepsin L1, Z-Leu-Arg-MCA fluorescence. 300,000 compounds, 0.49% hits;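 active means inhibition above the mean of all tested compounds plus 3 SD, set per screening campaign, cut at about 17% in these data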
H9c2 protect – cardioprotection against H2O2-induced cell death, primary screen, uHTS, H9c2 cells, ATPLite luminescence; H9c2 cardiomyocytes, H2O2 injury protection, 2 h; protection from H2O2 cell death, % at 20 µM; 360,000 compounds, 0.63% hits; AID 588492, 2011;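 active means compounds giving at least 50% protection of heart cells from peroxide-induced death in the single-dose screen, raw or plate-pattern-corrected value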
T cruzi repl – inhibitors of intracellular T. cruzi growth, primary screen, luminescence, NIH3T3 host cells; inhibition, % (no concentration beside the values); T. cruzi beta-gal in NIH3T3, 90 h; 300,000 compounds, 1.4% hits;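 active means mean inhibition across valid replicates above about 55%, limit read from the data; inconclusive means mean below that limit but half or more replicates reach it; inactive means mean below it, under half of replicates reach it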;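 further: signal also drops with host cell toxicity which is not excluded here; higher percent means less beta-gal luminescence so fewer parasites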
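Read-out: Parasite load inhibition, % | Test system: Mouse NIH/3T3 fibroblasts infected with β-gal-expressing T. cruzi Tulahuen C4 | Amount: 5,000 cells/well | Medium: DMEM, 2% fetal bovine serum | Signal: GalScreen β-gal luminescence, detergent lysis, 60 min | Timing: 3 h attach, ≥90 h co-culture | Also added: Tulahuen C4 trypomastigotes, 5000/well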
p-CIP stab down – p/CIP-EGFP fusion destabilizers, primary screen, fluorescence, F442A cells; 290,000 compounds, 0.01% hits; decrease of EGFP signal, % at 10 µM; 16 h; AID 1984, 2009;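 active means EGFP signal decrease of at least 30% at 10 µM or well 3 SD below plate mean, unless failing retest; inactive means the rest, including hits failing retest or dose response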
JMJD2C inh – inhibitors of GASC-1 histone demethylase, primary screen, biochemical, fluorescence, DELFIA europium. Lysine-specific demethylase 4C (Homo sapiens), Q9H3R0. GST-JMJD2C(1-420) H3K9me3 demethylation. inhibition, % at 2.35 µM. 330,000 compounds, 0.069% hits;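 active means more than half of a compound's replicate wells show inhibition beyond 50%, single wells judged on their own value; inconclusive means some, but no more than half, of replicates pass 50% inhibition; inactive means no replicate passes 50% inhibition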;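 further: signal counts dimethyl H3K9 product captured on neutravidin plate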
Target sequence (Q9H3R0 1-420 limits assumed): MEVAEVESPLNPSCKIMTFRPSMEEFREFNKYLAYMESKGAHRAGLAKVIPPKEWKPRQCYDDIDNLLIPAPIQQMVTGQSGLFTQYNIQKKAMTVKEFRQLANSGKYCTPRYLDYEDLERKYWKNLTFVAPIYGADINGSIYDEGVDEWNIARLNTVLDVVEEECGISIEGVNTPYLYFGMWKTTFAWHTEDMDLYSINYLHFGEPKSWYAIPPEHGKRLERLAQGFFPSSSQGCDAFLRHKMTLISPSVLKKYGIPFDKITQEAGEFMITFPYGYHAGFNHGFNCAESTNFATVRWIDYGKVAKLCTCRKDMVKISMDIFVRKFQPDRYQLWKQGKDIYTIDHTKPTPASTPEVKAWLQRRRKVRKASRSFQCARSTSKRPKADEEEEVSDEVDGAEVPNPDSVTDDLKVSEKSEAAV
PP5 primary – PP5 phosphatase inhibitors, primary screen, biochemical, fluorescence. inhibition, % at 6.7 µM. purified PP5c, OMFP substrate fluorescence. 320,000 compounds, 0.18% hits. Serine/threonine-protein phosphatase 5 (Homo sapiens), P53041;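 active means inhibition above the campaign's mean inhibition across all tested compounds plus 3 SD, cut at about 9.5% in these data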
A number is an active result; – = inactive; ? = inconclusive; · = not tested or not shown. Compounds with a hit are over-represented: about 2.4% of the library has one in this group of screens.

SMILES	Fh CTSL1 inh	H9c2 protect	T cruzi repl	p-CIP stab down	JMJD2C inh	PP5 primary
C=CCN1CCc2c(cc(O)c(O)c2Br)[C@@H](c2ccccc2)C1	–	60	–	·	–	–
COc1ccc(-c2cc(-c3c(O)c(OC)c4occc4c3OC)[nH]n2)cc1OC	–	–	–	–	–	–
CCc1ccc(O)c(N=Cc2cccc(C)c2O)c1	–	60	–	–	–	–
OC[C@@H]1CN(Cc2ccc(F)cc2)C[C@H](n2cnc3c(NCc4ccc(F)cc4)ncnc32)O1	·	–	·	·	·	·
O=c1[nH]nc(CNc2ccc(C(F)(F)F)cc2)c2ccccc12	–	69	–	–	–	–
CCOC(=O)CSc1nc2sccc2c(=O)[nH]1	–	–	–	–	–	–
O=C(c1cnc2n(c1=O)CCS2)N1CCc2ccccc21	–	–	–	–	–	–
OC(CNCCc1ccc(C(F)(F)F)cc1)COc1cccc2ccccc12 (configuration not stated)	–	–	60	–	–	–
Cc1ccccc1C(=O)NNC(=O)CSc1nc2ccccc2c(=O)[nH]1	18	–	–	–	–	–
COc1ccc(-c2nn(-c3ccccc3)cc2/C=C/C(=O)N2CCN(c3ccccn3)CC2)cc1	–	68.2	55.5	–	–	–
CNNC(=S)Nc1cccc(C(F)(F)F)c1	–	–	–	–	–	–
COCC(=O)N/N=C/c1c(C)[nH]n(-c2ccccc2)c1=O	–	–	–	–	–	–
Cc1ccn2c(Nc3ccccc3C)c(-c3ccncc3)nc2c1	–	–	61	–	–	–
O=C(COc1cccc2c1CCNC2=O)Nc1ccc(Cl)cc1	·	63.5	–	·	–	·
O=C(COC(=O)c1ccco1)NNC(=O)c1ccc(Cl)cc1	·	–	·	·	81	·
Clc1ccc2[nH]cc(-c3nnnn3-c3ccc4ccccc4c3)c2c1	–	–	69	–	–	–
COc1ccc2ccccc2c1CNC(C)CCc1ccccc1 (configuration not stated)	–	–	56.4	–	–	–
FC(F)(F)c1ccccc1-n1c(-c2ccco2)n[nH]c1=S	–	–	–	–	–	–
C=CCN(CC=C)C(=S)NC(=O)c1ccc(-c2ccccc2)cc1	–	–	55.3	–	–	–
COc1cc(C)c(CN2CCC(n3nccc3NC(=O)C3CCOC3)CC2)cc1C (configuration not stated)	–	–	–	–	–	–
C=CCn1c(C)cc(C(=O)CSc2nnc(NC(C)C)s2)c1C	–	–	–	–	–	–
CC(C)CCNC(=O)C1(O)c2ccccc2NC(=O)N1c1ccc(Cl)cc1 (configuration not stated)	–	–	–	–	–	–
CC(C)(CNC(=S)NCCc1ccccc1)CNC(=S)NCCc1ccccc1	·	–	65	–	–	·
CC(C)NCC(O)COC1C2CC3CC(C2)CC1C3 (configuration not stated)	–	–	62	–	–	–
O=C(CCl)NN1C(=O)NC2(CCCCC2)C1=O	–	–	–	–	–	–
SMILES	Fh CTSL1 inh	H9c2 protect	T cruzi repl	p-CIP stab down	JMJD2C inh	PP5 primary
CCc1c(C#N)c(SCCC(=O)Nc2cccc(OC)c2)nc2c1C(=O)CC(C)(C)C2	–	–	–	–	–	–
COc1ccc(Cl)cc1NC(=O)CN(C)C(=O)Cn1c(=O)oc2ccccc21	–	–	–	·	–	–
COc1ccc2c(c1)-c1c(ssc1=S)C(C)(C)N2S(=O)(=O)c1ccc(C)cc1	–	–	–	–	–	–
CSCCC(NS(=O)(=O)c1ccc2c(c1)OCCO2)C(=O)N(C)Cc1ccccc1F (configuration not stated)	·	–	·	·	–	–
O=C(COc1ccccc1O)Nc1ccc(Cl)cc1	–	–	–	–	–	–
Cc1occc1-c1nnc(-c2cc([N+](=O)[O-])cc([N+](=O)[O-])c2)o1	–	–	66	–	–	–
COc1ccc(C=NCCc2ccc(OC)c(OC)c2)cc1OC	·	–	·	·	·	·
CCOCCCNC(=O)c1ccc(N2CC3CC(C2)c2cccc(=O)n2C3)c(NC(=O)Nc2cccc(OC)c2)c1 (configuration not stated)	–	–	–	–	–	–
Cc1c(NC(=O)C(C)OC(=O)c2ccc([N+](=O)[O-])s2)c(=O)n(-c2ccccc2)n1C (configuration not stated)	28	–	86	–	–	–
CC1CCCN(CCCNC(=O)c2cc3c(Cl)nc4ccccc4c3s2)C1 (configuration not stated)	–	–	77	–	–	–
CC(=O)Nc1ccc(S(=O)(=O)/N=C2\C(=O)c3ccccc3C([O-])=C2n2cc[n+](-c3ccccn3)c2)cc1	31	–	–	–	–	–
COc1ccc(C(=O)NC2CCCc3c2cnn3-c2cccc(C)c2C)o1 (configuration not stated)	–	–	–	–	–	–
COc1ccnc(Oc2ccc(F)cc2)c1C(=O)N/C=N/OCc1ccc(Cl)cc1Cl	–	51	–	–	–	–
CCOc1ccc(N(Cc2cc3cc(C)ccc3[nH]c2=O)S(=O)(=O)c2ccccc2)cc1	–	–	–	–	–	–
Cn1c(=O)n(C)c2cc(/C=N/NC(=O)c3ccc(Cl)cc3Cl)ccc21	–	–	–	–	–	–
CCOC(=O)N1CCN(C(=O)C2CCC(CNS(=O)(=O)c3ccccc3)CC2)CC1 (configuration not stated)	–	–	–	–	–	–
O=C(C1=C[C@@H](C2CCCCC2)C[C@@H](OCc2ccc(CO)cc2)O1)N1CCN(Cc2ccc3c(c2)OCO3)CC1	–	–	–	–	–	–
Cn1nc(C(F)(F)F)c(-c2ccc(Br)cc2)c1NC(=O)c1ccco1	29.0	–	–	–	?	–
O=C(CNC(=O)C1CCCCC1)OCc1cc(=O)oc2ccc3ccccc3c12	29	–	–	–	–	–
CCOC(=O)Cc1csc(NC(=O)NC2(C(F)(F)F)Oc3cc(Cl)c(Cl)cc3O2)n1	–	56.7	–	–	–	–
Cc1ccc(NC(=O)c2ccco2)c(NC(=O)c2ccccc2)c1	–	–	–	–	–	–
Cn1nc(C(F)(F)F)c(-c2ccc(Br)cc2)c1NC(=O)c1cccnc1	–	–	–	–	–	–
Cc1ccc(C)c(NC(=O)C2C3C=CC(O3)C2C(=O)O)c1 (configuration not stated)	·	–	–	–	–	·

From PubChem BioAssay
